Key:
Settings in all cases: stereoisomer not certain
OR4A15 (Homo sapiens) = OR4A15 (Homo sapiens) (UniProt Q8NGL6)
Procedure, shortened: (§1)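 Each receptor–molecule pair is labelled responsive or non-responsive (inactive) according to whether the original authors judged the measured signal statistically different from baseline. The data were taken from the main text and supplementary material of published papers and checked for typos and inconsistencies. Assay methods differed by source, with transient luciferase assays in mammalian cell lines being common.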

OR4A16 (Homo sapiens) = OR4A16 (Homo sapiens) (UniProt Q8NH70)
Procedure, shortened: as §1

OR4A47 (Homo sapiens) = OR4A47 (Homo sapiens) (UniProt Q6IF82)
Procedure, shortened: as §1

OR4A5 (Homo sapiens) = OR4A5 (Homo sapiens) (UniProt Q8NH83)
Procedure, shortened: as §1

OR4A8 (Homo sapiens) = OR4A8 (Homo sapiens) (UniProt P0C604)
Procedure, shortened: as §1

OR4B1 (Homo sapiens) = OR4B1 (Homo sapiens) (UniProt Q8NGF8)
Procedure, shortened: as §1

OR4C11 (Homo sapiens) = OR4C11 (Homo sapiens) (UniProt Q6IEV9)
Procedure, shortened: as §1

OR4C12 (Homo sapiens) = OR4C12 (Homo sapiens) (UniProt Q96R67)
Procedure, shortened: as §1

OR4C13 (Homo sapiens) = OR4C13 (Homo sapiens) (UniProt Q8NGP0)
Procedure, shortened: as §1

OR4C15 (Homo sapiens) = OR4C15 (Homo sapiens) (UniProt Q8NGM1)
Procedure, shortened: as §1

OR4C16 (Homo sapiens) = OR4C16 (Homo sapiens) (UniProt Q8NGL9)
Procedure, shortened: as §1

OR4C3 (Homo sapiens) = OR4C3 (Homo sapiens) (UniProt Q8NH37)
Procedure, shortened: as §1

OR4C45 (Homo sapiens) [1] = target: OR4C45 (Homo sapiens) (UniProt A6NMZ5)
Procedure, shortened: as §1
Target sequence in this assay (A6NMZ5 as listed by the source): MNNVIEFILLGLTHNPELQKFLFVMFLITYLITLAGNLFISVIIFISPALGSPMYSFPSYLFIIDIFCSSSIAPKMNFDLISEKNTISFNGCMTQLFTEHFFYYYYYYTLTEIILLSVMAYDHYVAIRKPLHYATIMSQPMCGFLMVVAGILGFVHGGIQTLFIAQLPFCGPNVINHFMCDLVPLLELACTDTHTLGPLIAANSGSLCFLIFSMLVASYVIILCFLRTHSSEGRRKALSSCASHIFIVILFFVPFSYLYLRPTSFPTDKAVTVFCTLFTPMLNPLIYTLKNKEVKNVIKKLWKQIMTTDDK

OR4C46 (Homo sapiens) = OR4C46 (Homo sapiens) (UniProt A6NHA9)
Procedure, shortened: as §1

OR4C5 (Homo sapiens) = OR4C5 (Homo sapiens) (UniProt Q8NGB2)
Procedure, shortened: as §1

OR4C6 (Homo sapiens) = OR4C6 (Homo sapiens) (UniProt Q8NH72)
Procedure, shortened: as §1

OR4C3 = test system: OR4C3
Procedure, shortened: as §1

OR4C45 (Homo sapiens) [2] = target: OR4C45 (Homo sapiens) (UniProt A6NMZ5); remark: listed apart in the source
Procedure, shortened: as §1
Target sequence in this assay (A6NMZ5 whole entry): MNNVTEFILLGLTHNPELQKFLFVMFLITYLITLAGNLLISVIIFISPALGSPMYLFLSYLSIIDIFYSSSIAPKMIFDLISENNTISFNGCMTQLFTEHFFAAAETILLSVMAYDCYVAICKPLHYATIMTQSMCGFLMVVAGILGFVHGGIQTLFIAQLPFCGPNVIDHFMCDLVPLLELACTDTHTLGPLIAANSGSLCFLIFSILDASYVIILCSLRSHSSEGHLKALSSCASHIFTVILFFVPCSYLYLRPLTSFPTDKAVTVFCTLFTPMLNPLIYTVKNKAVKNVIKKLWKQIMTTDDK

OR4CB P8T = test system: OR4CB P8T
Procedure, shortened: as §1

OR4CC = test system: OR4CC
Procedure, shortened: as §1

Measured: odorant receptor agonist call

OR4A5 (Homo sapiens), sequence (Q8NH83 whole entry): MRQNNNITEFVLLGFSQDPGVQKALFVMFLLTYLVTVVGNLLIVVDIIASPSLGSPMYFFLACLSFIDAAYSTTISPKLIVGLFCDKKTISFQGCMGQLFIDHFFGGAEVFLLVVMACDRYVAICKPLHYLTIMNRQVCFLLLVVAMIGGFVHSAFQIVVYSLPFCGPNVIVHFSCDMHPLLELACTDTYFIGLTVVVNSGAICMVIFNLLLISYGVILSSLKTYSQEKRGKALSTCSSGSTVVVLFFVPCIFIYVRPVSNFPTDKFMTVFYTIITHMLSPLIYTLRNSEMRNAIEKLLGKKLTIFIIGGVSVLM
OR4A16 (Homo sapiens), sequence (Q8NH70 whole entry): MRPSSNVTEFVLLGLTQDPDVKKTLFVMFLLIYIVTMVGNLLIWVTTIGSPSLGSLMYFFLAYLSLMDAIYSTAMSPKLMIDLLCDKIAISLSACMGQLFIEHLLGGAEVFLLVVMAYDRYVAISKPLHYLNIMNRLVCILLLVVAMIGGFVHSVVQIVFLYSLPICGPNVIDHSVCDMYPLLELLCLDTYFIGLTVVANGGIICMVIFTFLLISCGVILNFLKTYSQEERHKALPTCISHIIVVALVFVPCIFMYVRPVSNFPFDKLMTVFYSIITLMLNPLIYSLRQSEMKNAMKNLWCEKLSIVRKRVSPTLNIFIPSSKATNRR
OR4C16 (Homo sapiens), sequence (Q8NGL9 whole entry): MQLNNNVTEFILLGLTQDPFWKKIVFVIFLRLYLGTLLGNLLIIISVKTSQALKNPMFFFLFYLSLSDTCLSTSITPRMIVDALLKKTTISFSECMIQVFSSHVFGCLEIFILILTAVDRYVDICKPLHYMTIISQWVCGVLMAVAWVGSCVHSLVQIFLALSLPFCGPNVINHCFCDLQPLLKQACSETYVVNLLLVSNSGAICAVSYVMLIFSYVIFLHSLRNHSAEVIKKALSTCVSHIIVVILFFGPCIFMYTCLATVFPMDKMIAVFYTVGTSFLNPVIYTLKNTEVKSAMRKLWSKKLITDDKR
OR4C13 (Homo sapiens), sequence (Q8NGP0 whole entry): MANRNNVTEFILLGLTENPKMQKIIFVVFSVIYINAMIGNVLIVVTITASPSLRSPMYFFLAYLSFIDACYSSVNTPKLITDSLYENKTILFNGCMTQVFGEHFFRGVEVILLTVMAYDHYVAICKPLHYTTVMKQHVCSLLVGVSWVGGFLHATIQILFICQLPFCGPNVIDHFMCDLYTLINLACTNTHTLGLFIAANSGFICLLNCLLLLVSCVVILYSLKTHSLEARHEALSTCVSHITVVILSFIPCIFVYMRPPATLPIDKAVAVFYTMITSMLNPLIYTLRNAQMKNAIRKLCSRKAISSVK
OR4A15 (Homo sapiens), sequence (Q8NGL6 whole entry): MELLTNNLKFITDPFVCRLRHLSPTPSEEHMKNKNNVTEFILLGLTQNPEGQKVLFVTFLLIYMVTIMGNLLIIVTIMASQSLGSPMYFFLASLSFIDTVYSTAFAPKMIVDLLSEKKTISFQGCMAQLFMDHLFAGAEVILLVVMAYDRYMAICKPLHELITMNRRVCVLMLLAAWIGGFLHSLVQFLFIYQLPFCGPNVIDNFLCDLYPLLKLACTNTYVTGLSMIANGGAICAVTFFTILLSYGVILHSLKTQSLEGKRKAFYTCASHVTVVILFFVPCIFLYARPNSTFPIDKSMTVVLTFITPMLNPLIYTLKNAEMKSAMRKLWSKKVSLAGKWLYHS
OR4B1 (Homo sapiens), sequence (Q8NGF8 whole entry): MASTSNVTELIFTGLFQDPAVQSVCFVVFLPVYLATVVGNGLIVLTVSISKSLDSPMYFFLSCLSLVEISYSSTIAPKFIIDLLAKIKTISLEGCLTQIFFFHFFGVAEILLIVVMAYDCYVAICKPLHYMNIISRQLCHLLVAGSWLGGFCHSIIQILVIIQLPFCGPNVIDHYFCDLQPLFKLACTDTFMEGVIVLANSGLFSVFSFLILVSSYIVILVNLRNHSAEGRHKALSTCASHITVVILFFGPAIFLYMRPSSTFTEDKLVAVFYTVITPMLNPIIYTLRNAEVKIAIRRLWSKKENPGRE
OR4C12 (Homo sapiens), sequence (Q96R67 whole entry): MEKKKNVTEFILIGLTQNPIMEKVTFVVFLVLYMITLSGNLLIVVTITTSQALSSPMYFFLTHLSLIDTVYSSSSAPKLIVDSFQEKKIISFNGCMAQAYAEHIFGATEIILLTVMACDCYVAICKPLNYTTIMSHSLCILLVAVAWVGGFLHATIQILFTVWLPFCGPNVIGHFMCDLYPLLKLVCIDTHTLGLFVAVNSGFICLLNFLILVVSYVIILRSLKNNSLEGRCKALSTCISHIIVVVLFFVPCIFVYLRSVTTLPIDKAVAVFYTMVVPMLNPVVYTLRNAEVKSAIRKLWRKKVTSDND
OR4C11 (Homo sapiens), sequence (Q6IEV9 whole entry): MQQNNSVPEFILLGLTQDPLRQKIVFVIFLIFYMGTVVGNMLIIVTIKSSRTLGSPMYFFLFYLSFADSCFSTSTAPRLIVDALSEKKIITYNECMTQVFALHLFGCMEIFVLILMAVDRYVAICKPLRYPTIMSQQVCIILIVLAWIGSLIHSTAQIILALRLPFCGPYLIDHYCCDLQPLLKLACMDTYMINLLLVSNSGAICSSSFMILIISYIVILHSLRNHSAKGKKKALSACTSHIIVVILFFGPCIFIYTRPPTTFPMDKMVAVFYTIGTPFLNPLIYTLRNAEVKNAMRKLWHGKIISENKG
OR4A47 (Homo sapiens), sequence (Q6IF82 whole entry): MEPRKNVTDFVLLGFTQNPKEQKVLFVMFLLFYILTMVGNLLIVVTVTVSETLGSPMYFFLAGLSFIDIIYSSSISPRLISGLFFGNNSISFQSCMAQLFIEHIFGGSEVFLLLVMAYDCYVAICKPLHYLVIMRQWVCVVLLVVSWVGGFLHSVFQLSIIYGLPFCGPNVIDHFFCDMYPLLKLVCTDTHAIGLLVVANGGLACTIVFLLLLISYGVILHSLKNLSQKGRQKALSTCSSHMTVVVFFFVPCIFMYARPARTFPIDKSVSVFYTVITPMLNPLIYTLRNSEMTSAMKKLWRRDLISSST
OR4C46 (Homo sapiens), sequence (A6NHA9 whole entry): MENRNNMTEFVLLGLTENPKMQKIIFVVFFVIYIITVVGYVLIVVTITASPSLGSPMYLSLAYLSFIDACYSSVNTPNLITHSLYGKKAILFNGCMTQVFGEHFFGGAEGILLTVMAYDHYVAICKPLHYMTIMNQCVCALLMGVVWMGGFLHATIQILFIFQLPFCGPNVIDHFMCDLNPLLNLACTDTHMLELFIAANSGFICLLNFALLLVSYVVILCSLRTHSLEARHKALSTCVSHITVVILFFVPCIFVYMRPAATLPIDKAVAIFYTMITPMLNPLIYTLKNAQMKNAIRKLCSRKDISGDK
OR4C6 (Homo sapiens), sequence (Q8NH72 whole entry): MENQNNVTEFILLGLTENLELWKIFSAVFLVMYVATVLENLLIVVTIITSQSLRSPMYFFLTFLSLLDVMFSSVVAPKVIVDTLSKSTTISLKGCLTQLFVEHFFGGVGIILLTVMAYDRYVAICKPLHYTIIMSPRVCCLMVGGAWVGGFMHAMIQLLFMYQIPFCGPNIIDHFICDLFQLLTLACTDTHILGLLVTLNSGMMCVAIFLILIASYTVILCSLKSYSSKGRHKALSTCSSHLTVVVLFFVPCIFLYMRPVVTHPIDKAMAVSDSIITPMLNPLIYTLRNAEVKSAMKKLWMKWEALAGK
OR4C5 (Homo sapiens), sequence (Q8NGB2 whole entry): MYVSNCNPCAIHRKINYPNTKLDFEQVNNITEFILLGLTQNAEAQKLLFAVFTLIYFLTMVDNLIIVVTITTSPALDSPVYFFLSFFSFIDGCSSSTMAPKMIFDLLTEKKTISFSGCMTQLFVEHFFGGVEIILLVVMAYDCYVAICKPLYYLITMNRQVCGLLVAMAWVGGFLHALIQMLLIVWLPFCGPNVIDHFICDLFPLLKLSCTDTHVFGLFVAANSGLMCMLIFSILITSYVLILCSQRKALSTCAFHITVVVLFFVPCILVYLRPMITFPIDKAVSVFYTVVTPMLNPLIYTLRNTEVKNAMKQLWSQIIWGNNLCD
OR4C15 (Homo sapiens), sequence (Q8NGM1 whole entry): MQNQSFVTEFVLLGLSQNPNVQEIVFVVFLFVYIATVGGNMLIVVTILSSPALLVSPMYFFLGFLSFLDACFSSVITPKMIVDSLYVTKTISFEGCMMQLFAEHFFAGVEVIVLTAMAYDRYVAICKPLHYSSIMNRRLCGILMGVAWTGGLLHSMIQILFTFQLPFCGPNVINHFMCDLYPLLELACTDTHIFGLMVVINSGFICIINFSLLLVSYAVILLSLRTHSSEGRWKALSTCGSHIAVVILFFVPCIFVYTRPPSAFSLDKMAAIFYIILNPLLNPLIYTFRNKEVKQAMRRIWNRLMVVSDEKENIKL
OR4CB P8T, sequence (as listed by the source): as the sequence (Q6IEV9 whole entry) above, with P8T counted along it

Cc1c([N+](=O)[O-])c(C)c([N+](=O)[O-])c(C(C)(C)C)c1[N+](=O)[O-]
not listed: OR4C3 | OR4C45 (Homo sapiens) [2] | OR4CB P8T | OR4CC
inactive: all other assays above

C=CCOC(=O)Cc1ccccc1
not listed: OR4A8 (Homo sapiens) | OR4C15 (Homo sapiens) | OR4C3 (Homo sapiens) | OR4C45 (Homo sapiens) [1]
inactive: all other assays above
